Most compounds without a hit are left out; they make up all but 2.8% or so of the library.
NPY2 pot ag = potentiates or activates human NPY-Y2 receptor | 220,000 compounds, 0.45% hits | AID 1359 | cells expressing NPY-Y2, potentiator/agonist read-out | activation, % at 3.6 µM; in the data active = activation above about 27%;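 also: cells stimulated with NPY near EC25 plus isoproterenol at EC100; 0% = vehicle plus submaximal agonist and 100% = vehicle plus saturating agonist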
Target sequence (P49146 whole entry, looked up): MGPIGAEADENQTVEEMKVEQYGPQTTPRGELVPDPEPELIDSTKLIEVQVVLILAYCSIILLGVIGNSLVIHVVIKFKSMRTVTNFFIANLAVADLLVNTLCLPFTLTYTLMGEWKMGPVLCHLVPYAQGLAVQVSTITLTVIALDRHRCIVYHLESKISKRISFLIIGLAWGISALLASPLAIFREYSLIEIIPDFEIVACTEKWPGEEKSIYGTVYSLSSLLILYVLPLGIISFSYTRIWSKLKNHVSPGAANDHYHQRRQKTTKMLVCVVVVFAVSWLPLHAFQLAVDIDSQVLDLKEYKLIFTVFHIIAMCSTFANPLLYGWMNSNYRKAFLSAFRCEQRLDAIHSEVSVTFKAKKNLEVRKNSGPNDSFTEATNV
EP2 mod = modulators of human EP2 prostaglandin E2 receptor; P43116; EP2-expressing cells, cAMP HTRF FRET, PGE2 co-stimulation; induction, % at 25 µM; 260,000 compounds, 0.83% hits;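 active = compounds whose cAMP rise, as percent of the full-agonist control response, exceeds 60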;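 also: rat C6 glioma line stably carrying human EP2 under a CMV promoter; the protocol text gives 20 µM as final concentration; 100% = response of wells given 1 µM PGE2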
NPY-Y1 antag = NPY-Y1 (human) receptor antagonism; 200,000 compounds, 1% hits; P25929; HEK293-CNG Y1 cells, membrane potential fluorescence; NPY at EC95, then isoproterenol; inhibition, % at 3.6 µM;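 active = inhibition above the campaign mean inhibition of all tested compounds plus 3 SD, cut at about 20% in these data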;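 also: 0% = DMSO wells given NPY plus isoproterenol and 100% = isoproterenol alone without NPY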
Target sequence (P25929 whole entry, looked up): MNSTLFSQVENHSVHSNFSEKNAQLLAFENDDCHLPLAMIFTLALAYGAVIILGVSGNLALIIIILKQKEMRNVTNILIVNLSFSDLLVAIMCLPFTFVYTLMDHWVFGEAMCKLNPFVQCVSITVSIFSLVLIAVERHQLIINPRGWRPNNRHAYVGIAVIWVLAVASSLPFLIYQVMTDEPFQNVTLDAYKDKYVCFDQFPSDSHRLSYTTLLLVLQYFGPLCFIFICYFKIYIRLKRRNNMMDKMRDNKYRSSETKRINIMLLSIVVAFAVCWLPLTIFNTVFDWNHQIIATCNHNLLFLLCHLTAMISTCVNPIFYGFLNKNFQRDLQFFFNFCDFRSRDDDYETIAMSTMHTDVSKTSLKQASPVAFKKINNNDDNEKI
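Material: HEK293 Y1/CNG channel cell line | Also added: NPY (25 nM), isoproterenol (1 µM), Ro 20-1724 (25 µM) | Compound: One concentration, 3.6 µM, in 0.4% DMSO | Schedule: 3 h dye uptake, 1 h room-temperature compound, 45 min post-isoproterenol | Signal: Membrane-potential fluorescent dye readout | Read-out: % inhibition of NPY effect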
NPY-Y2 antag = blocks the human neuropeptide Y Y2 receptor | inhibition, % at 2.7 µM | 140,000 compounds, 0.99% hits | NPY-Y2 expressing cells, antagonist mode; in the data active = inhibition above about 17%;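 also: 0% = vehicle with agonist challenge and 100% = reference antagonist with challenge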
NPY1 pot ag = potentiators or agonists of human neuropeptide Y receptor Y1; P25929; 220,000 compounds, 0.37% hits; activation, % at 3.6 µM; NPY-Y1 expressing cells, potentiator/agonist activation; in the data active = activation above about 33%, passing the limit was not always enough;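 also: cells stimulated with NPY at EC10 then isoproterenol at EC100; 0% = low agonist plus stimulus and 100% = saturating agonist plus stimulus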
PGE2 EP2 inh = inhibitors of human EP2 prostaglandin E2 receptor | P43116 | C6 glioma cells expressing human EP2, cAMP TR-FRET; cells stimulated with saturating PGE2 | inhibition, % at 25 µM | 260,000 compounds, 0.52% hits | AID 1422;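 active = percent inhibition above 40 after rounding to a whole number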;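 also: rat C6 glioma host cells with rolipram phosphodiesterase inhibitor present; the protocol text gives 20 µM as final concentration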
NPY-Y1 pot conf = human NPY-Y1 potentiation or agonism, confirmation | activation, % at 3.6 µM | cell-based NPY-Y1 potentiator/agonist assay | shares compounds with NPY1 pot ag | 280 compounds, 20% hits; in the data active = activation above about 45%;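 also: cells challenged with NPY at its EC10 plus isoproterenol stimulus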
NPY-Y2 counter = NPY-Y2 potentiation or agonism as NPY-Y1 counter-screen | shares compounds with NPY1 pot ag | activation, % at 3.6 µM | AID 1649 | HEK293-CNG cells, membrane-potential fluorescence (FLIPR), 1536-well | 280 compounds, 20% hits
NPY-Y1 ag = counter-screen for NPY-Y1 potentiators: agonists of human NPY-Y1 | shares compounds with NPY1 pot ag | HEK293 Y1-CNGC, membrane potential fluorescence, agonist mode | activation, % at 3.6 µM | 280 compounds, 50% hits | AID 1697;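 active = percent activation above the mean of DMSO-only control wells plus 3 SD of those wells, cut at about 18% in these data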;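 also: cells challenged with isoproterenol plus Ro 20-1724 with no NPY in test wells; Y1 agonism lowers isoproterenol-driven cAMP and reduces probe fluorescence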
NPY-Y2 agonist = activates human NPY-Y2, counter-screen for NPY-Y1 hits | shares compounds with NPY1 pot ag | HEK293 Y2-CNGC, membrane potential fluorescence, agonist mode | activation, % at 3.6 µM | 280 compounds, 67% hits;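 active = activation above the solvent-only control wells' mean plus 3 SD, cut at about 11% in these data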;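 also: 0% = DMSO with isoproterenol and 100% = 40 nM NPY maximal response; agonism lowers cAMP so well fluorescence drops in active wells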
CNGC inh 2 = counter-screen for NPY-Y1 potentiators or agonists: CNG channel inhibitors; shares compounds with NPY1 pot ag; HEK293-CNG parental, isoproterenol cAMP, membrane potential fluorescence; inhibition, % at 3.6 µM; 280 compounds, 42% hits; AID 1704;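 active = inhibition above the mean of stimulated solvent-only control wells plus 3 SD, cut at about 22% in these data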;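 also: 0% = isoproterenol-stimulated DMSO wells and 100% = unstimulated DMSO wells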
NPY-Y2 pot conf = human NPY-Y2 potentiation or agonism, confirmation; shares compounds with NPY2 pot ag; cell-based NPY-Y2 potentiator/agonist assay; activation, % at 3.6 µM; 450 compounds, 20% hits
NPY-Y1 counter = NPY-Y1 potentiation or agonism as NPY-Y2 counter-screen | shares compounds with NPY2 pot ag | Y1 HEK293-CNG cells, membrane potential fluorescence | activation, % at 3.6 µM | 450 compounds, 20% hits | AID 1651; in the data active = activation above about 45%;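 also: cells stimulated with submaximal NPY then isoproterenol with phosphodiesterase inhibitor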
NPY-Y1 agonist 2 = activates human NPY-Y1, counter-screen for NPY-Y2 potentiators; shares compounds with NPY2 pot ag; activation, % at 3.6 µM; HEK293 Y1-CNGC, membrane potential fluorescence, agonism; 450 compounds, 37% hits;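 active = activation above the mean of DMSO-only control wells plus 3 SD, cut at about 18% in these data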;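 also: cells stimulated with 1 µM isoproterenol plus the PDE inhibitor Ro 20-1724; 0% = isoproterenol with DMSO and no NPY and 100% = 40 nM NPY; Y1 agonists lower the membrane potential dye signal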
CNGC inhibitor = counter-screen for NPY-Y2 potentiators: inhibitors of CNG channel activity | 450 compounds, 32% hits | HEK293-CNG parental, isoproterenol cAMP, membrane potential fluorescence | shares compounds with NPY2 pot ag | inhibition, % at 3.6 µM;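 active = inhibition above the control-well mean plus 3 SD of those wells, cut at about 22% in these data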;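 also: 0% = DMSO with isoproterenol and 100% = DMSO without isoproterenol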
NPY-Y2 ag 2 = NPY-Y2 agonism, counter-screen for Y2 potentiators. shares compounds with NPY2 pot ag. HEK293 Y2/CNGC cells, membrane potential fluorescence, agonist mode. activation, % at 3.6 µM. 450 compounds, 56% hits. AID 1710;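 active = activation above the mean of solvent-only control wells plus 3 SD, cut at about 10% in these data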;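 also: cells stimulated by isoproterenol with no NPY added so direct agonism is tested; 0% = DMSO with isoproterenol alone and 100% = NPY at EC100 plus isoproterenol; agonism lowers probe fluorescence through less cAMP and CNG channel opening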
Starred values were filed as active, the others as inactive; ! = not confirmed by another sample. Rule as the data show it, unless noted: active = activation above about 33%; inactive = the rest.

CCCOc1c(CN2C3CCC2CC(O)(c2ccc(F)cc2)C3)cccc1OC (centres undefined) was read as EP2 mod -26 and PGE2 EP2 inh 7.
O=c1c2ccccc2[nH]c(=S)n1-c1ccc(Br)cc1 was read as NPY2 pot ag 32*, EP2 mod -64, NPY-Y1 antag -5, NPY1 pot ag 19, PGE2 EP2 inh 3, NPY-Y2 pot conf 5, NPY-Y1 counter 17, NPY-Y1 agonist 2 0, CNGC inhibitor 11 and NPY-Y2 ag 2 -1.
COP(=O)(CC(=O)O)c1ccccc1 (centres undefined) was read as NPY2 pot ag 6, EP2 mod 2, NPY-Y1 antag 2, NPY-Y2 antag 0, NPY1 pot ag 26 and PGE2 EP2 inh 6.
For Cc1nn(Cc2ccccc2)c(Cl)c1C(=O)OCC(=O)Nc1cccc2ccccc12 the results were NPY2 pot ag 45*, EP2 mod 15, NPY-Y1 antag -5, NPY-Y2 antag 12, NPY1 pot ag 25, PGE2 EP2 inh 11, NPY-Y2 pot conf -19, NPY-Y1 counter -20, NPY-Y1 agonist 2 -12, CNGC inhibitor -14 and NPY-Y2 ag 2 -8.
CCC(C)NC(=O)c1c(N)n(CC2CCCO2)c2nc3ccccc3nc12 (centres undefined) was read as NPY2 pot ag -2, EP2 mod 57, NPY-Y1 antag 0, NPY-Y2 antag 4, NPY1 pot ag 12 and PGE2 EP2 inh 15.
CC1(C)CC2(CCCN(CCC(N)=O)C2)CCO1 (centres undefined) was read as EP2 mod 10 and PGE2 EP2 inh 14.
O=C(CN1C2CCC1CC(O)(c1ccco1)C2)NC(c1ccccc1)c1ccccc1 (centres undefined) was read as EP2 mod 3.
Screening c1ccc(C[N+]23CN4CN(CN(C4)C2)C3)cc1 returned EP2 mod 13 and PGE2 EP2 inh 6.
For C=CCNC(=S)Nc1ccc(OC(=O)Nc2ccc(Cl)c(Cl)c2)cc1 the results were NPY2 pot ag 83*, EP2 mod -5, NPY1 pot ag 12, PGE2 EP2 inh 8, NPY-Y2 pot conf 10, NPY-Y1 counter 7, NPY-Y1 agonist 2 2, CNGC inhibitor 9 and NPY-Y2 ag 2 10.
Screening O=C1Nc2ccccc2/C1=C/c1nc2ccccc2c(=O)n1-c1ccc(O)cc1 returned NPY2 pot ag 42*, EP2 mod -49, NPY1 pot ag 44, PGE2 EP2 inh 7, NPY-Y2 pot conf 33*, NPY-Y1 counter 44, NPY-Y1 agonist 2 29*, CNGC inhibitor 35* and NPY-Y2 ag 2 33*.
`COc1ccc(CN2CCN(C(=O)COc3ccc(C)cc3)CC2)cc1OC` gave EP2 mod -36 and PGE2 EP2 inh 10.
`CC(C)(O)[C@H]1O[C@H]2CC[C@@]3(C)[C@@](O)(CC[C@H]4Cc5c([nH]c6ccccc56)[C@@]43C)C2=CC1=O` gave NPY2 pot ag 24, EP2 mod -20, NPY-Y1 antag -14, NPY1 pot ag 43*, PGE2 EP2 inh 16, NPY-Y1 pot conf 49*, NPY-Y2 counter 41*, NPY-Y1 ag 53*, NPY-Y2 agonist 43* and CNGC inh 2 44*.
Screening COc1ccc(O)c2c(=O)c3c(OC)cc4c(c3oc12)C1C=COC1O4 (centres undefined) returned NPY2 pot ag 23, EP2 mod 16, NPY1 pot ag 56*, PGE2 EP2 inh 10, NPY-Y1 pot conf 73*, NPY-Y2 counter 63*, NPY-Y1 ag 69*, NPY-Y2 agonist 64* and CNGC inh 2 67*.
Screening C[C@]12CC(=CO)C(=O)C[C@@H]1CC[C@@H]1[C@@H]2CC[C@@]2(C)[C@H]1CC[C@]2(C)O returned NPY2 pot ag 26, NPY-Y1 antag 2 and NPY1 pot ag 21.
For O=C1NC(=O)N(CC2CCCO2)C(=O)/C1=C/c1cccs1 (centres undefined) the results were NPY2 pot ag 41*, EP2 mod -106, NPY1 pot ag 14, PGE2 EP2 inh 14, NPY-Y2 pot conf 2, NPY-Y1 counter 13, NPY-Y1 agonist 2 3, CNGC inhibitor 2 and NPY-Y2 ag 2 3.
For CCOC(=O)c1c(-n2c(C)cc(C=C3C(=O)NC(=O)NC3=O)c2C)sc2c1CCCC2 the results were NPY2 pot ag 10, EP2 mod -14, NPY-Y1 antag -13, NPY-Y2 antag 2, NPY1 pot ag 39*, NPY-Y1 pot conf 93*, NPY-Y2 counter 73*, NPY-Y1 ag 77*, NPY-Y2 agonist 68* and CNGC inh 2 28*.
COc1ccc(CC(=O)N2CCN(Cc3ccco3)C[C@H]2C)cc1OC was read as EP2 mod -47.
`O=c1[nH]c(=O)n(CCc2ccccc2)c(O)c1C=NC1CC1` gave NPY2 pot ag 73*, EP2 mod 2, NPY1 pot ag -7, PGE2 EP2 inh 7, NPY-Y2 pot conf -1, NPY-Y1 counter 0, NPY-Y1 agonist 2 -3, CNGC inhibitor 3 and NPY-Y2 ag 2 -3.
